Measured values as given in ChEMBL document CHEMBL1142972, “Novel N-substituted indol-3-ylglyoxylamides probing the LDi and L1/L2 lipophilic regions of the benzodiazepine receptor site in search for subtype-selective ligands” (J Med Chem, 2007).
Calls of active or inactive are those of the source. The rule behind the calls is not given here.

Assays:
Bos taurus = species: Bos taurus; experiment: Displacement of [3H]flumazenil from benzodiazepine receptor in bovine brain membranes at 10 uM; type: cell membranes
Summary of the method: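 Bovine cerebral cortex membranes, freeze-thawed once and washed in 50 mM Tris-citrate pH 7.4, used for competition against [3H]flumazenil. Test compound at a fixed 10 µM; read-out is % inhibition of specific binding, as mean of three determinations run in triplicate.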

[1] = Displacement of [3H]flumazenil from benzodiazepine receptor in bovine brain membranes; type: cell membranes, Bos taurus
[2] = target: GABA A receptor alpha-2/beta-2/gamma-2 (Rattus norvegicus) (UniProt P18508+P23576+P63138); experiment: Displacement of [3H]flumazenil from rat GABAA alpha-2-beta-2-gamma-2 expressed in HEK293 cells at 10 uM; type: cell-based
Summary of the method: (§1)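 [3H]flumazenil competition in membranes of HEK293 cells stably expressing rat GABAA subtypes, prepared in 10 mM potassium phosphate pH 7.4 (48 000g, 4 °C, two washes, final buffer with 100 mM KCl). Single test concentration of 10 µM; % inhibition of specific binding, mean ± SEM of three determinations in triplicate.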

[3] = target: GABA A receptor alpha-5/beta-3/gamma-2 (Rattus norvegicus) (UniProt P18508+P19969+P63079); experiment: Displacement of [3H]flumazenil from rat GABAA alpha-5-beta-3-gamma-2 expressed in HEK293 cells at 10 uM; type: cell-based; summary of the method: as §1
[4] = target: GABA-A receptor; alpha-1/beta-2/gamma-2 (Rattus norvegicus, UniProt P18508+P62813+P63138); experiment: Displacement of [3H]flumazenil from rat GABAA alpha-1-beta-2-gamma-2 expressed in HEK293 cells; type: cell-based
GABA-A receptor; alpha-1/beta-2/gamma-2, sequence (P18508 whole entry): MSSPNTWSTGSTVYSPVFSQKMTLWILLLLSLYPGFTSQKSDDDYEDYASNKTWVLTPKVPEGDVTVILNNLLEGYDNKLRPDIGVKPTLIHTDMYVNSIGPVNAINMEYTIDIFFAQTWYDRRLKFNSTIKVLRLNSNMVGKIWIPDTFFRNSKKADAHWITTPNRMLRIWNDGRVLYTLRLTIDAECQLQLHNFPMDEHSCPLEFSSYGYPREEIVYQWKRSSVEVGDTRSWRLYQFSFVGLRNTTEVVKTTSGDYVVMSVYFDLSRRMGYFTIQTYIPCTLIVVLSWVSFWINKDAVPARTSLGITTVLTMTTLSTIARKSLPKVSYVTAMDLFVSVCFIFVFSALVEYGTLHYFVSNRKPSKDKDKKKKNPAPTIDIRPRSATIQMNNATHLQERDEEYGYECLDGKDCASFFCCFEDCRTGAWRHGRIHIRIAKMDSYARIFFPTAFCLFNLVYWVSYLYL
GABA-A receptor; alpha-1/beta-2/gamma-2, sequence (P62813 whole entry): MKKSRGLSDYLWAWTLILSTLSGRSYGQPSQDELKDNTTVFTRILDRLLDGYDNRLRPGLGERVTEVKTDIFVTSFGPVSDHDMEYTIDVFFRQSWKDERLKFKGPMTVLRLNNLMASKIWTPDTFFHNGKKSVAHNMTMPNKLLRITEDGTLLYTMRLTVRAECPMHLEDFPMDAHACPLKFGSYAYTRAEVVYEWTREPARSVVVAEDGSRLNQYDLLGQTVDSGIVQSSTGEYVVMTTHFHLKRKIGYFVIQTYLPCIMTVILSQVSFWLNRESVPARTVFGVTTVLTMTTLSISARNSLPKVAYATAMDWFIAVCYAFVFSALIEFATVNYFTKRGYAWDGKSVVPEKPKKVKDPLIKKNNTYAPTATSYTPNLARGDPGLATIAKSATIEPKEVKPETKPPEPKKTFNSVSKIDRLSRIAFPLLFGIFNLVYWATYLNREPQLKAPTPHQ
GABA-A receptor; alpha-1/beta-2/gamma-2, sequence (P63138 whole entry): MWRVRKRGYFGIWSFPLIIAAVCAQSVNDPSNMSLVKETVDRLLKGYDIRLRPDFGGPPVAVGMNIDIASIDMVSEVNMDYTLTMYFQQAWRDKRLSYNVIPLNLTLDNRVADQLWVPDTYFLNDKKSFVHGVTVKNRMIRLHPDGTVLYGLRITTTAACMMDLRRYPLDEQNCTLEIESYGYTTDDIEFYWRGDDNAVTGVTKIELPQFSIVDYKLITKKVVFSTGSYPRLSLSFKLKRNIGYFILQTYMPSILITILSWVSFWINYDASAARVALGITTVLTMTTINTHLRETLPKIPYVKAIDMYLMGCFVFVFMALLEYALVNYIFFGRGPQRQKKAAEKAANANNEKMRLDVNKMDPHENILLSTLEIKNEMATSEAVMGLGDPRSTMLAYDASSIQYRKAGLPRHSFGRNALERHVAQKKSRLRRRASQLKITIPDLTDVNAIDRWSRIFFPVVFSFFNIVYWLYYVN
Summary of the method: (§2)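 Crude membranes from HEK293 cells stably expressing rat GABAA subtypes, cells grown in DMEM/F-12 with 10% FBS at 37 °C, 5% CO2. Homogenized in 10 mM potassium phosphate pH 7.4, spun at 48 000g for 30 min at 4 °C, washed twice, resuspended with 100 mM KCl. [3H]flumazenil displacement; Ki as mean ± SEM of three determinations in triplicate.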

Mus musculus = experiment: Decrease in spontaneous motor activity in Balb/C mouse at 10 mg/kg, ip; type: functional, organism-based; design: dose 10 mg/kg
[5] = target: GABA-A receptor; alpha-1/beta-2/gamma-2 (Rattus norvegicus) (UniProt P18508+P62813+P63138); experiment: Agonist activity at rat GABAA alpha-1-beta-2-gamma-2 expressed in HEK293 cells assessed as chloride influx; type: functional, cell-based
[6] = target: GABA A receptor alpha-5/beta-3/gamma-2 (Rattus norvegicus, UniProt P18508+P19969+P63079); experiment: Displacement of [3H]flumazenil from rat GABAA alpha-5-beta-3-gamma-2 expressed in HEK293 cells; type: cell-based; summary of the method: as §2
GABA A receptor alpha-5/beta-3/gamma-2, sequence (P18508 whole entry): as the sequence (P18508 whole entry) above
GABA A receptor alpha-5/beta-3/gamma-2, sequence (P19969 whole entry): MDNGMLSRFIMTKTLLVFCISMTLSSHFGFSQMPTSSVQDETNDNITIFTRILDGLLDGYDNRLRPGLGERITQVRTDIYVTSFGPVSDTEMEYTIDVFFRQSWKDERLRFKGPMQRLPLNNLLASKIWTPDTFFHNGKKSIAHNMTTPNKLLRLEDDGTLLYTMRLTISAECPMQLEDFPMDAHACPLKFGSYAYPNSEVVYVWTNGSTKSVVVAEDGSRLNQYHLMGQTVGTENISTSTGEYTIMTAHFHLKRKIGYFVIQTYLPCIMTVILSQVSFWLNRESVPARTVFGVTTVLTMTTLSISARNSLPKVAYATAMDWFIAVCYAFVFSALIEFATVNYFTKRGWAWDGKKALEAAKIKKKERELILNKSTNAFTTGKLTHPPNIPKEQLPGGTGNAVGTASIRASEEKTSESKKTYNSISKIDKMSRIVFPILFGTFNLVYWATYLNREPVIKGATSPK
GABA A receptor alpha-5/beta-3/gamma-2, sequence (P63079 whole entry): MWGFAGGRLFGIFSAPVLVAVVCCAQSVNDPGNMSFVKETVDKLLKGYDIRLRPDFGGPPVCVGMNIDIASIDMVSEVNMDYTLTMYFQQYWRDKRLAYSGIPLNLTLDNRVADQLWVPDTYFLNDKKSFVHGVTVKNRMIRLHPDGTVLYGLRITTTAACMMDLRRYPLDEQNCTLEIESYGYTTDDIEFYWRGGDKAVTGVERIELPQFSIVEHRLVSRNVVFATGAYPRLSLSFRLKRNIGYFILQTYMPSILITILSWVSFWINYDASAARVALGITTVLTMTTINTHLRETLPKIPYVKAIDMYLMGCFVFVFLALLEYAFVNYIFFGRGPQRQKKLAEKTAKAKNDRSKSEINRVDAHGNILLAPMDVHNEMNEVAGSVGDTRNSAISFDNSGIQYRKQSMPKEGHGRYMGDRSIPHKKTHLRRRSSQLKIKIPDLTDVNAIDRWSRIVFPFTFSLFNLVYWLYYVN

[7] = target: GABA A receptor alpha-2/beta-2/gamma-2 (Rattus norvegicus, UniProt P18508+P23576+P63138); experiment: Displacement of [3H]flumazenil from rat GABAA alpha-2-beta-2-gamma-2 expressed in HEK293 cells; type: cell-based; summary of the method: as §2
GABA A receptor alpha-2/beta-2/gamma-2, sequence (P18508 whole entry): as the sequence (P18508 whole entry) above
GABA A receptor alpha-2/beta-2/gamma-2, sequence (P23576 whole entry): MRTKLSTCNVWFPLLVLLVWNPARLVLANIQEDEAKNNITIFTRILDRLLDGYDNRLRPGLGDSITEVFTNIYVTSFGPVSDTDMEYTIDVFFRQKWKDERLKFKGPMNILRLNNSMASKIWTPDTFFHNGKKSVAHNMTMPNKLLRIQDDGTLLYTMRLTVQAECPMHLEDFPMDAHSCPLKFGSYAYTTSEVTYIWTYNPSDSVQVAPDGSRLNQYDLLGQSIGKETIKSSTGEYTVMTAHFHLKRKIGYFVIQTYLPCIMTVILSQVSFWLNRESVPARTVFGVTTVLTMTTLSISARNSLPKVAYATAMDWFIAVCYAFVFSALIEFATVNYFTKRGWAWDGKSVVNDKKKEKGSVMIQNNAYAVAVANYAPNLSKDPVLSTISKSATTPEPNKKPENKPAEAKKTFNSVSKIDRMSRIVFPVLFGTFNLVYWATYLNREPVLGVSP
GABA A receptor alpha-2/beta-2/gamma-2, sequence (P63138 whole entry): as the sequence (P63138 whole entry) above

C[Si](C)(C)C#Cc1ccc(CNC(=O)C(=O)c2c[nH]c3ccccc23)cc1
inhibition (Bos taurus): 29%

C#Cc1ccc(CNC(=O)C(=O)c2c[nH]c3ccc([N+](=O)[O-])cc23)cc1
inhibition (Bos taurus): 28%

CC(C)CNC(=O)C(=O)c1c[nH]c2ccccc12
inhibition (Bos taurus): 43%

CCCCCNC(=O)C(=O)c1c[nH]c2ccccc12
Ki [1]: 1480 nM

CCCCCNC(=O)C(=O)c1c[nH]c2ccc([N+](=O)[O-])cc12
Ki [1]: 4100 nM

CC#Cc1ccc(CNC(=O)C(=O)c2c[nH]c3ccccc23)cc1
inhibition [2]: 16% | inhibition [3]: 13% | Ki [1]: 3280 nM | Ki [4]: 881 nM

C[Si](C)(C)CC#Cc1ccc(CNC(=O)C(=O)c2c[nH]c3ccc([N+](=O)[O-])cc23)cc1
inhibition (Bos taurus): 0%

Cc1ccc(CNC(=O)C(=O)c2c[nH]c3ccc([N+](=O)[O-])cc23)cc1
inhibition [2]: 0% | inhibition [3]: 0% | Activity (Mus musculus): Active | Activity [5]: 78% | Ki [1]: 88 nM | Ki [4]: 31.3 nM

CC(C)(C)NC(=O)C(=O)c1c[nH]c2ccc([N+](=O)[O-])cc12
Ki [1]: 2800 nM

CC(C)NC(=O)C(=O)c1c[nH]c2ccc([N+](=O)[O-])cc12
Ki [6]: 498 nM | Ki [1]: 57.8 nM | Ki [7]: 175 nM | Ki [4]: 15 nM

CC#Cc1ccc(CNC(=O)C(=O)c2c[nH]c3ccc([N+](=O)[O-])cc23)cc1
inhibition (Bos taurus): 0%

Cc1ccc(-c2nc3ccc(C)cn3c2CC(=O)N(C)C)cc1
Activity (Mus musculus): Active

O=C1CN=C(c2ccccc2Cl)c2cc([N+](=O)[O-])ccc2N1 [CLONAZEPAM]
Ki [1]: 0.85 nM

O=C(NCc1ccc(Br)cc1)C(=O)c1c[nH]c2ccccc12
Ki [6]: 1440 nM | Ki [1]: 93 nM | Ki [7]: 81 nM | Ki [4]: 17 nM

CCCCCCNC(=O)C(=O)c1c[nH]c2ccc([N+](=O)[O-])cc12
inhibition (Bos taurus): 53%

C[Si](C)(C)CC#Cc1ccc(CNC(=O)C(=O)c2c[nH]c3ccccc23)cc1
inhibition (Bos taurus): 3%

CCCCNC(=O)C(=O)c1c[nH]c2ccccc12
inhibition [2]: 7% | inhibition [3]: 28% | Ki [1]: 3720 nM | Ki [4]: 1170 nM

Cc1ccc(CNC(=O)C(=O)c2c[nH]c3ccccc23)cc1
Ki [1]: 606 nM

O=C(NCc1ccccc1)C(=O)c1c[nH]c2ccccc12
inhibition [2]: 39% | inhibition [3]: 46% | Ki [1]: 120 nM | Ki [4]: 346 nM

CCc1ccc(CNC(=O)C(=O)c2c[nH]c3ccccc23)cc1
inhibition [3]: 40% | Ki [1]: 2160 nM | Ki [7]: 1600 nM | Ki [4]: 559 nM

CCCCNC(=O)C(=O)c1c[nH]c2ccc([N+](=O)[O-])cc12
Ki [6]: 943 nM | Ki [1]: 110 nM | Ki [7]: 553 nM | Ki [4]: 125 nM

C[Si](C)(C)C#Cc1ccc(CNC(=O)C(=O)c2c[nH]c3ccc([N+](=O)[O-])cc23)cc1
inhibition (Bos taurus): 21%

O=C(NCc1ccc(Br)cc1)C(=O)c1c[nH]c2ccc([N+](=O)[O-])cc12
inhibition (Bos taurus): 31%

CCc1ccc(CNC(=O)C(=O)c2c[nH]c3ccc([N+](=O)[O-])cc23)cc1
inhibition (Bos taurus): 42%

O=C(NCc1ccccc1)C(=O)c1c[nH]c2ccc([N+](=O)[O-])cc12
inhibition [2]: 32% | inhibition [3]: 44% | Ki [1]: 117 nM | Ki [4]: 65 nM

CN1C(=O)CN=C(c2ccccc2)c2cc(Cl)ccc21 [DIAZEPAM]
Activity [5]: 72% | Ki [1]: 10 nM

CC(C)CNC(=O)C(=O)c1c[nH]c2ccc([N+](=O)[O-])cc12
inhibition (Bos taurus): 5%

CCC(C)NC(=O)C(=O)c1c[nH]c2ccccc12 (stereo unspecified)
inhibition (Bos taurus): 34%

CC(C)NC(=O)C(=O)c1c[nH]c2ccccc12
Ki [1]: 2690 nM

CC(C)(C)NC(=O)C(=O)c1c[nH]c2ccccc12
inhibition (Bos taurus): 7%

CCCCCCNC(=O)C(=O)c1c[nH]c2ccccc12
Ki [1]: 1650 nM

CCC(C)NC(=O)C(=O)c1c[nH]c2ccc([N+](=O)[O-])cc12 (stereo unspecified)
Ki [1]: 412 nM

C#Cc1ccc(CNC(=O)C(=O)c2c[nH]c3ccccc23)cc1
Ki [6]: 1150 nM | Ki [1]: 164 nM | Ki [7]: 414 nM | Ki [4]: 250 nM
